Source: PubChem
LEDGF integ inh: blockers of LEDGF/p75-dependent integrase strand transfer – biochemical, TR-FRET, high throughput, primary screen | actives 0.64% (n = 370,000) | TR-FRET IN-LEDGF/p75 DNA integration, Eu/Cy5 | inhibition, % at 3.7 µM | HIV-1 integrase (with human LEDGF/p75);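 active = inhibition above the screen-wide mean plus 3 SD, cut at about 13% in these data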;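 also: signal is the Cy5 over europium emission ratio at 671 and 618 nm; 0% = plate median of compound wells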
rCAG binder: binders of r(CAG) RNA repeats, primary screen, biochemical, fluorescence; r(CAG) RNA repeat, TO-PRO-1 dye displacement fluorescence; inhibition, % at 3 µM; actives 1.3% (n = 370,000); AID 651821, 2012;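 active = inhibition above the plate cutoff, the mean of all test compounds on that plate plus 3 SD, cut at about 35% in these data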;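 also: 0% = DMSO alone and 100% = 100 µM mitoxantrone as full dye displacement; higher means more dye released from RNA so lower well fluorescence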
ATG4B inhibitor: ATG4B protease inhibitors, primary screen, biochemical, fluorescence, uHTS. Cysteine protease ATG4B (Homo sapiens), Q9Y4P1. ATG4B cleavage of LC3-PLA2, NBD-HPC fluorescence, 1 h. inhibition, % at 8.33 µM. actives 0.51% (n = 340,000). AID 504462, 2011; in the data active = inhibition above about 40%
CSN deneddyl inh: inhibitors of CSN-mediated cullin deneddylation, primary screen, biochemical, fluorescence polarization, uHTS; COP9 signalosome complex subunit 5 (Homo sapiens), Q92905; Purified CSN, SCF-Nedd8-OG deneddylation; inhibition, % at 12.5 µM; actives 0.38% (n = 360,000); AID 651999, 2013;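 active = pattern-corrected inhibition above about 35%, with an unprinted fluorescence ratio check between 0.5 and 1.5, limit read from the data, passing the limit was not always enough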;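 also: 0% = enzyme with substrate and 100% = substrate without enzyme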
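test system = HEK293T-derived human Csn5 enzyme | amount = 0.24 nM Csn5 enzyme, final concentration | medium = Tris/NaCl/DTT buffer, pH 7.5 | schedule = 90 min reaction at room temperature | signal = FP | evaluation = inhibition of Csn5 cleavage, % | compound dosing = single dose of 12.5 µM compound with 0.25% DMSO | probe or stimulus = 10 nM SCFSkp2-Nedd8OG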
UHRF1 MBD2 ctr: UHRF1 methylated DNA binding inhibitors, primary screen, counter-screen for MBD2 inhibitor project, biochemical, TR-FRET, human UHRF1, single concentration; inhibition, % at 4.4 µM; actives 0.75% (n = 370,000); UHRF1 binding to methylated oligo; in the data active = inhibition above about 21%;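 also: UHRF1 SRA domain binding a hemimethylated CpG hairpin DNA probe; 0% = median of test compound wells and 100% = reference inhibitor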
MBD2 inh: inhibitors of MBD2 binding to methylated DNA, primary screen, biochemical, TR-FRET, DNA-binding domain, human | Methyl-CpG-binding domain protein 2 (Homo sapiens), Q9UBB5 | MBD2 binding to methylated oligonucleotide | AID 686964, 2013 | actives 0.31% (n = 370,000) | inhibition, % at 4.4 µM; in the data active = inhibition above about 13%
Target sequence (Q9UBB5 whole entry, looked up, the tested form may be a part): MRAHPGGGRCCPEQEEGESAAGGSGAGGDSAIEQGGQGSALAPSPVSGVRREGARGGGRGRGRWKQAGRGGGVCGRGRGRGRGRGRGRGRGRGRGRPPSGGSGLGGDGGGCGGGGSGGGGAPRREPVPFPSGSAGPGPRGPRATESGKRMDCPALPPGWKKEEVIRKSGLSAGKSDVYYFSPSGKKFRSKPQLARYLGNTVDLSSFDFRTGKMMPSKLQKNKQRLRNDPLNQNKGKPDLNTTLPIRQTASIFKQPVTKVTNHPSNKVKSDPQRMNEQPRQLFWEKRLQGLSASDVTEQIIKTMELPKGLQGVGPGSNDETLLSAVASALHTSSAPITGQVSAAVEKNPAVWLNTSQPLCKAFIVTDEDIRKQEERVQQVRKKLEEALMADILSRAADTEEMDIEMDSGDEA
rCAG bind conf: small molecules binding CAG repeat RNA – biochemical, fluorescence, confirmation; shares compounds with rCAG binder; r(CAG) RNA repeat, TO-PRO-1 dye displacement fluorescence; inhibition, % at 3 µM; actives 70% (n = 4,300); AID 652065, 2013;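 active = inhibition above a per-plate cutoff, the mean inhibition of sample wells plus 3 SD, cut at about 35% in these data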;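 also: loss of TO-PRO-1 fluorescence as compound displaces dye from 1x1 AA loop RNA; 0% = DMSO only wells and 100% = 100 µM mitoxantrone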
dCAG dye counter: displacement of TO-PRO-1 from CAG DNA duplex, counter-screen for rCAG RNA repeat binder project, biochemical, fluorescence, TO-PRO-1 dye, d(CAG) DNA oligo; shares compounds with rCAG binder; d(CAG) DNA oligo TO-PRO-1 dye displacement; inhibition, % at 3 µM; actives 94% (n = 4,300);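 active = inhibition above its plate's cutoff, the mean test-well inhibition plus 3 SD, cut at about 4.8% in these data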;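 also: 0% = DNA dye mix with DMSO and 100% = 100 µM mitoxantrone; hits displace the dye from DNA and so lower well fluorescence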
Active calls of the source: *. Most compounds without a hit are left out; they make up all but 3.1% or so of the library.

CCCOc1ccc(-c2cc(C(C)=O)c3n(c2=O)CCC3)cc1 was read as LEDGF integ inh 0.6, rCAG binder 0.5, UHRF1 MBD2 ctr -0.9 and MBD2 inh -2.1.
COc1cccc(NC(=O)CN(C)C(=O)Cc2ccc3c(c2)CCC3)c1 was read as LEDGF integ inh -0.9, rCAG binder 4.2, ATG4B inhibitor -9.0, CSN deneddyl inh 2.9, UHRF1 MBD2 ctr 1.6 and MBD2 inh 6.9.
`Cc1cc(NC(=O)COC(=O)[C@@H](NS(=O)(=O)c2ccccc2)C(C)C)no1` gave LEDGF integ inh -3.2, rCAG binder -4.8, ATG4B inhibitor -5.4, CSN deneddyl inh 8.2, UHRF1 MBD2 ctr 4.5 and MBD2 inh -4.5.
`N#Cc1ccc(/C=C2\CC3(OC(=O)C4CCCCC4)CCCN2C3)cc1` (stereo unspecified) gave LEDGF integ inh -3.1, rCAG binder 3.7, UHRF1 MBD2 ctr -1.6 and MBD2 inh -1.5.
For Oc1ccc(N=Nc2c(O)ccc3ccccc23)cc1 the results were LEDGF integ inh -1.4, rCAG binder 41.4*, ATG4B inhibitor 4.3, CSN deneddyl inh 8.3, UHRF1 MBD2 ctr -0.9, MBD2 inh -4.7, rCAG bind conf 33.6 and dCAG dye counter 17.3*.
`Cc1ccc(-n2c(SCC(=O)Nc3ccc4c5c(cccc35)CC4)nc(O)c(C)c2=O)cc1` gave LEDGF integ inh 0.4, rCAG binder 51.2*, ATG4B inhibitor 0.9, CSN deneddyl inh -5.7, UHRF1 MBD2 ctr 0.6, MBD2 inh 2.5, rCAG bind conf 33.6 and dCAG dye counter 11.3*.
Screening O=C(COC(=O)c1ccc(O)cc1)Nc1cc(S(=O)(=O)N2CCCCCC2)ccc1Cl returned LEDGF integ inh 3.4, rCAG binder 10.9, CSN deneddyl inh -4.0, UHRF1 MBD2 ctr -0.9 and MBD2 inh -6.4.
`O=C(CNS(=O)(=O)c1ccccc1)N1CCN(c2ccccn2)CC1` gave LEDGF integ inh 2.0, rCAG binder 1.8, UHRF1 MBD2 ctr 1.2 and MBD2 inh 2.6.
CSC(=NS(=O)(=O)c1ccccc1)NNC(=O)c1c(-c2c(Cl)cccc2Cl)noc1C was read as LEDGF integ inh 1.6, rCAG binder 34.8*, CSN deneddyl inh -6.3, UHRF1 MBD2 ctr -1.4, MBD2 inh 1.5, rCAG bind conf 24.3 and dCAG dye counter 4.3.
`O=C(O)c1[nH]c2ccc(Cl)cc2c1CC(=O)N1CCN(c2ccccc2)CC1` gave LEDGF integ inh -4.9, rCAG binder 41.1*, ATG4B inhibitor 0.2, CSN deneddyl inh 2.4, UHRF1 MBD2 ctr 1.9, MBD2 inh 3.2, rCAG bind conf 41.5* and dCAG dye counter 12.3*.
CCCc1cc(=O)oc2cc(OCC(=O)NC(Cc3c[nH]c4ccc(O)cc34)C(=O)O)c(Cl)cc12 (stereo unspecified) was read as LEDGF integ inh 2.5, rCAG binder 19.2, ATG4B inhibitor -1.9, CSN deneddyl inh 4.2, UHRF1 MBD2 ctr 1.3 and MBD2 inh 0.2.
For O=C1C(=Cc2cn(-c3ccccc3)nc2-c2ccc(OCc3ccc(Cl)cc3)cc2)SC(=S)N1CCS(=O)(=O)O the results were LEDGF integ inh -1.2, rCAG binder 68.3*, CSN deneddyl inh 79.8*, UHRF1 MBD2 ctr -2.1, MBD2 inh -1.1, rCAG bind conf 58.4* and dCAG dye counter 42.6*.
